Measured values: ChEMBL document CHEMBL1137665, “Antistaphylococcal activity of CG400549, a new experimental FabI inhibitor, compared with that of other agents” (2007)
Converted amounts (≈) assume the structure as drawn.

Tests used:
Type in all cases: functional
Staphylococcus aureus [1] = assay: Antimicrobial activity against vancomycin-resistant Staphylococcus aureus 509 Michigan after 18 passages with quinupristin-dalfopristin measured after 10 antibiotic-free subculture by multi-step resistance selection technique
How it was run: (§1)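 Multistep-selected mutants (daily passage at subinhibitory drug levels) then subcultured 10 times daily on antibiotic-free medium; MIC redetermined afterwards and compared with the MIC recorded at the end of selection; clone identity to parent checked by pulsed-field gel electrophoresis.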

Staphylococcus aureus [2] = assay: Antimicrobial activity against vancomycin-resistant Staphylococcus aureus 510 Hershey by agar dilution CLSI method
How it was run: (§2)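 Agar dilution MIC per CLSI methodology; calcium supplemented for daptomycin testing; vancomycin plates read after a full 24-h incubation.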

Staphylococcus aureus [3] = assay: Antimicrobial activity against methicillin-resistant Staphylococcus aureus 490 after single-step resistance selection by agar dilution CLSI method
How it was run: (§3)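 Single-step selection on drug-containing agar across 10 strains (2 MSSA, 8 MRSA, including VRSA and VISA). Colonies arising on confluent background growth were retested by CLSI agar dilution MIC. Resistance was defined as an MIC more than 4× the parent MIC.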

Staphylococcus aureus [4] = assay: Antimicrobial activity against methicillin-resistant Staphylococcus aureus 547 after 21 passages with quinupristin-dalfopristin measured after 10 antibiotic-free subculture by multi-step resistance selection technique
How it was run: (§4)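 Mutants from multistep daily serial passage in subinhibitory drug were then subcultured daily 10 times on antibiotic-free medium. MIC was redetermined after these subcultures to assess stability. Clone identity was checked by pulsed-field gel electrophoresis.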

Staphylococcus aureus [5] = assay: Antimicrobial activity against methicillin-resistant Staphylococcus aureus 525 after 16 passages with quinupristin-dalfopristin measured after 10 antibiotic-free subculture by multi-step resistance selection technique; how it was run: as §4
Staphylococcus aureus [6] = assay: Antimicrobial activity against methicillin-susceptible Staphylococcus aureus 540 after 16 passages with quinupristin-dalfopristin measured after 10 antibiotic-free subculture by multi-step resistance selection technique; how it was run: as §4
Staphylococcus aureus [7] = assay: Antimicrobial activity against methicillin-susceptible Staphylococcus aureus 540 after 14 passages with CG400549 measured after 10 antibiotic-free subculture by multi-step resistance selection technique; how it was run: as §4
Staphylococcus aureus [8] = assay: Antimicrobial activity against vancomycin-resistant Staphylococcus aureus 510 Hershey after 14 passages with CG400549 measured after 10 antibiotic-free subculture by multi-step resistance selection technique; how it was run: as §1
Staphylococcus aureus [9] = assay: Antimicrobial activity against panton-valentine leukocidin-positive community-acquired methicillin-resistant Staphylococcus aureus 490 after 22 passages with Linezolid measured after 10 antibiotic-free subculture by multi-step resistance selection technique; how it was run: as §1
Staphylococcus aureus [10] = assay: Antimicrobial activity against vancomycin-resistant Staphylococcus aureus 509 Michigan by agar dilution CLSI method; how it was run: as §2
Staphylococcus aureus [11] = assay: Antimicrobial activity against methicillin-susceptible Staphylococcus aureus 543 after single-step resistance selection by agar dilution CLSI method; how it was run: as §3
Staphylococcus aureus [12] = assay: Antimicrobial activity against vancomycin-resistant Staphylococcus aureus 510 Hershey after 14 passages with quinupristin-dalfopristin measured after 10 antibiotic-free subculture by multi-step resistance selection technique; how it was run: as §1
Staphylococcus aureus [13] = assay: Antimicrobial activity against methicillin-susceptible Staphylococcus aureus 543 after 14 passages with CG400549 measured after 10 antibiotic-free subculture by multi-step resistance selection technique; how it was run: as §4
Staphylococcus aureus [14] = assay: Antimicrobial activity against panton-valentine leukocidin-negative community-acquired methicillin-resistant Staphylococcus aureus 481 after 37 passages with Linezolid measured after 10 antibiotic-free subculture by multi-step resistance selection technique; how it was run: as §4
Staphylococcus aureus [15] = assay: Antimicrobial activity against community-acquired vancomycin-intermediate Staphylococcus aureus 504 by agar dilution CLSI method
How it was run: (§5)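 CLSI agar dilution MIC against S. aureus clinical isolates. Calcium was added to the medium for daptomycin testing. Vancomycin plates were read after a full 24-h incubation.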

Staphylococcus aureus [16] = assay: Antimicrobial activity against panton-valentine leukocidin-negative community-acquired methicillin-resistant Staphylococcus aureus 481 by agar dilution CLSI method; how it was run: as §5
Staphylococcus aureus [17] = assay: Antimicrobial activity against methicillin-susceptible Staphylococcus aureus 540 after 24 passages with daptomycin measured after 10 antibiotic-free subculture by multi-step resistance selection technique; how it was run: as §4
Staphylococcus aureus [18] = assay: Antimicrobial activity against methicillin-resistant Staphylococcus aureus 525 after 14 passages with CG400549 measured after 10 antibiotic-free subculture by multi-step resistance selection technique; how it was run: as §4
Staphylococcus aureus [19] = assay: Antimicrobial activity against vancomycin-resistant Staphylococcus aureus 509 Michigan after 14 passages with CG400549 measured after 10 antibiotic-free subculture by multi-step resistance selection technique; how it was run: as §1
Staphylococcus aureus [20] = assay: Antimicrobial activity against methicillin-resistant Staphylococcus aureus 525 after 20 passages with daptomycin measured after 10 antibiotic-free subculture by multi-step resistance selection technique; how it was run: as §4
Staphylococcus aureus [21] = assay: Antimicrobial activity against methicillin-resistant Staphylococcus aureus by agar dilution CLSI method; how it was run: as §5
Staphylococcus aureus [22] = assay: Antimicrobial activity against methicillin-resistant vancomycin-intermediate Staphylococcus aureus 504 after single-step resistance selection by agar dilution CLSI method; how it was run: as §3
Staphylococcus aureus [23] = assay: Antimicrobial activity against methicillin-resistant vancomycin-intermediate Staphylococcus aureus 555 after single-step resistance selection by agar dilution CLSI method; how it was run: as §3
Staphylococcus aureus [24] = assay: Antimicrobial activity against methicillin-resistant Staphylococcus aureus 481 after single-step resistance selection by agar dilution CLSI method; how it was run: as §3
Staphylococcus aureus [25] = assay: Antimicrobial activity against vancomycin-intermediate Staphylococcus aureus 555 Hershey after 14 passages with CG400549 measured after 10 antibiotic-free subculture by multi-step resistance selection technique; how it was run: as §1
Staphylococcus aureus [26] = assay: Antimicrobial activity against panton-valentine leukocidin-negative community-acquired methicillin-resistant Staphylococcus aureus 481 after 14 passages by multi-step resistance selection technique
How it was run: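 Multistep selection by daily serial passage of each strain in subinhibitory drug concentrations for the stated number of passages. Mutant MIC was then determined. Identity of mutants and parents was confirmed by pulsed-field gel electrophoresis.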

Staphylococcus aureus [27] = assay: Antimicrobial activity against panton-valentine leukocidin-positive community-acquired methicillin-resistant Staphylococcus aureus 490 after 14 passages with daptomycin measured after 10 antibiotic-free subculture by multi-step resistance selection technique; how it was run: as §1
Staphylococcus aureus [28] = assay: Antimicrobial activity against vancomycin-resistant Staphylococcus aureus 509 Michigan after 28 passages with Linezolid measured after 10 antibiotic-free subculture by multi-step resistance selection technique; how it was run: as §1
Staphylococcus aureus [29] = assay: Antimicrobial activity against methicillin-resistant Staphylococcus aureus 547 after 48 passages with Linezolid measured after 10 antibiotic-free subculture by multi-step resistance selection technique; how it was run: as §4
Staphylococcus aureus [30] = assay: Antimicrobial activity against methicillin-susceptible Staphylococcus aureus 543 by agar dilution CLSI method; how it was run: as §5
Staphylococcus aureus [31] = assay: Antimicrobial activity against methicillin-resistant Staphylococcus aureus 547 after 21 passages with daptomycin measured after 10 antibiotic-free subculture by multi-step resistance selection technique; how it was run: as §4
Staphylococcus aureus [32] = assay: Antimicrobial activity against methicillin-susceptible Staphylococcus aureus 540 by agar dilution CLSI method; how it was run: as §5
Staphylococcus aureus [33] = assay: Antimicrobial activity against panton-valentine leukocidin-positive community-acquired methicillin-resistant Staphylococcus aureus 490 by agar dilution CLSI method; how it was run: as §2
Staphylococcus aureus [34] = assay: Antimicrobial activity against panton-valentine leukocidin-negative community-acquired methicillin-resistant Staphylococcus aureus 481 after 16 passages with quinupristin-dalfopristin measured after 10 antibiotic-free subculture by multi-step resistance selection technique; how it was run: as §4
Staphylococcus aureus [35] = assay: Antimicrobial activity against vancomycin-resistant Staphylococcus aureus 509 Michigan after 20 passages with daptomycin measured after 10 antibiotic-free subculture by multi-step resistance selection technique; how it was run: as §1
Staphylococcus aureus [36] = assay: Antimicrobial activity against methicillin and vancomycin-resistant Staphylococcus aureus 510 after single-step resistance selection by agar dilution CLSI method; how it was run: as §3
Staphylococcus aureus [37] = assay: Antimicrobial activity against vancomycin-resistant Staphylococcus aureus 510 Hershey after 18 passages with daptomycin measured after 10 antibiotic-free subculture by multi-step resistance selection technique; how it was run: as §1

Structure (SMILES) | MIC (Staphylococcus aureus [1]) [µg/mL] | MIC (Staphylococcus aureus [2]) [µg/mL] | MIC (Staphylococcus aureus [3]) [µg/mL] | MIC (Staphylococcus aureus [4]) [µg/mL] | MIC (Staphylococcus aureus [5]) [µg/mL] | MIC (Staphylococcus aureus [6]) [µg/mL] | MIC (Staphylococcus aureus [7]) [µg/mL] | MIC (Staphylococcus aureus [8]) [µg/mL] | MIC (Staphylococcus aureus [9]) [µg/mL] | MIC (Staphylococcus aureus [10]) [µg/mL] | MIC (Staphylococcus aureus [11]) [µg/mL] | MIC (Staphylococcus aureus [12]) [µg/mL] | MIC (Staphylococcus aureus [13]) [µg/mL] | MIC (Staphylococcus aureus [14]) [µg/mL] | MIC (Staphylococcus aureus [15]) [µg/mL] | MIC (Staphylococcus aureus [16]) [µg/mL] | MIC (Staphylococcus aureus [17]) [µg/mL] | MIC (Staphylococcus aureus [18]) [µg/mL] | MIC (Staphylococcus aureus [19]) [µg/mL] | MIC (Staphylococcus aureus [20]) [µg/mL] | further results
CCCCCCCCCC(=O)N[C@@H](Cc1c[nH]c2ccccc12)C(=O)N[C@H](CC(N)=O)C(=O)N[C@@H](CC(=O)O)C(=O)N[C@@H]1C(=O)NCC(=O)N[C@@H](CCCN)C(=O)N[C@@H](CC(=O)O)C(=O)N[C@H](C)C(=O)N[C@@H](CC(=O)O)C(=O)NCC(=O)N[C@H](CO)C(=O)N[C@@H]([C@H](C)CC(=O)O)C(=O)N[C@@H](CC(=O)c2ccccc2N)C(=O)O[C@@H]1C | 1 (≈ 0.617 µM) | 1 (≈ 0.617 µM) | 0.5 (≈ 0.309 µM) | 1 (≈ 0.617 µM) | 1 (≈ 0.617 µM) | 2 (≈ 1.23 µM) | 1 (≈ 0.617 µM) | 1 (≈ 0.617 µM) | 1 (≈ 0.617 µM) | 1 (≈ 0.617 µM) | 0.5 (≈ 0.309 µM) | 0.5 (≈ 0.309 µM) | 1 (≈ 0.617 µM) | 1 (≈ 0.617 µM) | 4 (≈ 2.47 µM) | 1 (≈ 0.617 µM) | 2 (≈ 1.23 µM) | 1 (≈ 0.617 µM) | 1 (≈ 0.617 µM) | 2 (≈ 1.23 µM) | MIC50 (Staphylococcus aureus [21]): 0.5 µg/mL (≈ 0.309 µM); MIC90 (Staphylococcus aureus [21]): 0.5 µg/mL (≈ 0.309 µM); MIC (Staphylococcus aureus [22]): 0.5 µg/mL (≈ 0.309 µM); MIC (Staphylococcus aureus [23]): 0.5 µg/mL (≈ 0.309 µM); MIC (Staphylococcus aureus [24]): 0.5 µg/mL (≈ 0.309 µM); MIC (Staphylococcus aureus [25]): 8 µg/mL (≈ 4.94 µM); MIC (Staphylococcus aureus [26]): 8 µg/mL (≈ 4.94 µM); MIC (Staphylococcus aureus [27]): 4 µg/mL (≈ 2.47 µM); MIC (Staphylococcus aureus [28]): 2 µg/mL (≈ 1.23 µM); MIC (Staphylococcus aureus [29]): 2 µg/mL (≈ 1.23 µM); MIC (Staphylococcus aureus [30]): 1 µg/mL (≈ 0.617 µM); MIC (Staphylococcus aureus [31]): 4 µg/mL (≈ 2.47 µM); MIC (Staphylococcus aureus [32]): 1 µg/mL (≈ 0.617 µM); MIC (Staphylococcus aureus [33]): 1 µg/mL (≈ 0.617 µM); MIC (Staphylococcus aureus [34]): 1 µg/mL (≈ 0.617 µM); MIC (Staphylococcus aureus [35]): 4 µg/mL (≈ 2.47 µM); MIC (Staphylococcus aureus [36]): 0.5 µg/mL (≈ 0.309 µM); MIC (Staphylococcus aureus [37]): 4 µg/mL (≈ 2.47 µM)
Cc1c(N)cccc1Cn1ccc(OCCc2cccs2)cc1=O [CG-400549] | 1 (≈ 2.94 µM) | 0.25 (≈ 0.734 µM) | 0.125 (≈ 0.367 µM) | 0.125 (≈ 0.367 µM) | 0.125 (≈ 0.367 µM) | 0.125 (≈ 0.367 µM) | 4 (≈ 11.7 µM) | 4 (≈ 11.7 µM) | 0.25 (≈ 0.734 µM) | 1 (≈ 2.94 µM) | 0.125 (≈ 0.367 µM) | 0.25 (≈ 0.734 µM) | 8 (≈ 23.5 µM) | 0.125 (≈ 0.367 µM) | 0.25 (≈ 0.734 µM) | 0.25 (≈ 0.734 µM) | 0.125 (≈ 0.367 µM) | 4 (≈ 11.7 µM) | > 64 | 0.125 (≈ 0.367 µM) | MIC50 (Staphylococcus aureus [21]): 0.25 µg/mL (≈ 0.734 µM); MIC90 (Staphylococcus aureus [21]): 0.25 µg/mL (≈ 0.734 µM); MIC (Staphylococcus aureus [22]): 0.125 µg/mL (≈ 0.367 µM); MIC (Staphylococcus aureus [23]): 0.125 µg/mL (≈ 0.367 µM); MIC (Staphylococcus aureus [24]): 0.125 µg/mL (≈ 0.367 µM); MIC (Staphylococcus aureus [25]): 2 µg/mL (≈ 5.87 µM); MIC (Staphylococcus aureus [26]): 2 µg/mL (≈ 5.87 µM); MIC (Staphylococcus aureus [27]): 0.25 µg/mL (≈ 0.734 µM); MIC (Staphylococcus aureus [28]): 0.5 µg/mL (≈ 1.47 µM); MIC (Staphylococcus aureus [29]): 0.125 µg/mL (≈ 0.367 µM); MIC (Staphylococcus aureus [30]): 0.125 µg/mL (≈ 0.367 µM); MIC (Staphylococcus aureus [31]): 0.125 µg/mL (≈ 0.367 µM); MIC (Staphylococcus aureus [32]): 0.125 µg/mL (≈ 0.367 µM); MIC (Staphylococcus aureus [33]): 0.25 µg/mL (≈ 0.734 µM); MIC (Staphylococcus aureus [34]): 0.25 µg/mL (≈ 0.734 µM); MIC (Staphylococcus aureus [35]): 1 µg/mL (≈ 2.94 µM); MIC (Staphylococcus aureus [36]): 0.125 µg/mL (≈ 0.367 µM); MIC (Staphylococcus aureus [37]): 0.125 µg/mL (≈ 0.367 µM)
